According to ChEMBL document CHEMBL5376019, “Design, synthesis and evaluation of 2-phenylpyrimidine derivatives as novel antifungal agents targeting CYP51” (RSC Med Chem, 2024):
Values after ≈ are worked out from the molar mass of the structure shown.

Key:
CYP2C19 = CYP2C19 (Homo sapiens, UniProt P33261); experiment: Inhibition of CYP2C19 in human liver microsomes using S-mephenytoin as substrate at 10 uM incubated for 10 min by LC-MS/MS analysis relative to control; type: ADME, Microsome; details: probe S-mephenytoin
In short: (§1)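 Human liver microsomes (0.253 mg mL−1) were used with probe substrates: phenacetin 90 μM (1A2), diclofenac 8 μM (2C9), S-mephenytoin 20 μM (2C19), dextromethorphan 4 μM (2D6), and midazolam 2 μM plus testosterone 50 μM (3A4). Test compound was at 10 μM. Mixtures were preincubated 5 min at 37 °C, then started with an NADPH regenerating system and run 10 min at 37 °C. Reactions were stopped with internal standard and supernatant analysed by LC-MS/MS. Isoform-selective inhibitors at 10 μM served as positive controls.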

Candida tropicalis = experiment: Antifungal activity against Candida tropicalis CGMCC 2.3739 assessed as fungal growth inhibition; type: functional
In short: (§2)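 Broth microdilution per NCCLS M27-A3, with fluconazole as positive control. Assay medium was RPMI 1640 buffered with MOPS. Inocula were diluted to 1–5 × 10^3 CFU mL−1 and seeded in 96-well plates. Compounds were dissolved in DMSO and serially diluted in the growth medium. MIC was the read-out.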

Candida parapsilosis = experiment: Antifungal activity against Candida parapsilosis GIM 2.190 assessed as fungal growth inhibition; type: functional; details: Lodderomyces parapsilosis; in short: as §2
[1] = Metabolic stability in human liver microsomes assessed as half life measured upto 60 min by LC-MS/MS analysis; type: ADME, Microsome
In short: (§3)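 Human liver microsomes were diluted to 0.59 mg mL−1 in 100 mM potassium phosphate buffer and prewarmed 10 min at 37 °C. Compound was added from a 100 μM working solution. Incubation was 60 min at 37 °C with NADPH, alongside a no-cofactor control. Samples taken at 5, 15, 30, 45 and 60 min were quenched in acetonitrile containing tolbutamide and labetalol, centrifuged, and analysed by LC-MS/MS.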

Cryptococcus neoformans = experiment: Antifungal activity against Cryptococcus neoformans CGMCC 2.3161 assessed as fungal growth inhibition; type: functional; in short: as §2
CYP1A2 = biological target: T1, CYP1A2 (Homo sapiens, UniProt P05177); experiment: Inhibition of CYP1A2 in human liver microsomes using phenacetin as substrate at 10 uM incubated for 10 min by LC-MS/MS analysis relative to control; type: ADME, Microsome; details: probe phenacetin; in short: as §1
T1 sequence (P05177 whole entry): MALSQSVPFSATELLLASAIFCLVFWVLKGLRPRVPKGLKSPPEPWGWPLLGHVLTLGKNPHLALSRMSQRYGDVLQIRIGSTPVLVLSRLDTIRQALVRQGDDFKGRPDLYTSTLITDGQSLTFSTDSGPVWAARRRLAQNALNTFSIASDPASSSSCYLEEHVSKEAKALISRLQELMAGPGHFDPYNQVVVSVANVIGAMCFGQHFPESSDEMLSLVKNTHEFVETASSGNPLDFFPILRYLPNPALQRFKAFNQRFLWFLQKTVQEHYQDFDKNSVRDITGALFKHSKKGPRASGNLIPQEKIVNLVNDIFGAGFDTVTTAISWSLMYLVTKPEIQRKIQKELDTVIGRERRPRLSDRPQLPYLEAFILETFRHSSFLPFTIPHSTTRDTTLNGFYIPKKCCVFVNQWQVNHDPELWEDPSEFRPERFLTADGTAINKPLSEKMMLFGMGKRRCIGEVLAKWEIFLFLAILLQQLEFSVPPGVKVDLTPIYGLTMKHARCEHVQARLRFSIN

[2] = Metabolic stability in human liver microsomes assessed as intrinsic clearance measured upto 60 min by LC-MS/MS analysis; type: ADME, Microsome; details: 1 h; in short: as §3
MDA-MB-231 = experiment: Cytotoxicity against human MDA-MB-231 cells assessed as reduction in cell viability at 32 uM incubated for 24 hrs by CCK-8 assay; type: toxicity, cell-based; details: mda-mb-231, 24 h
In short: (§4)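 Cells from ATCC were grown in RPMI-1640 or DMEM with 10% FBS and 1% penicillin/streptomycin. They were seeded at 5 × 10^4 cells/well and allowed to adhere overnight at 37 °C, 5% CO2, with at least 6 replicates per group. Compounds were applied at 2–64 μM for 24 h; medium-only wells served as control. Viability was measured by CCK-8 absorbance at 450 nm.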

Nakaseomyces glabratus = experiment: Antifungal activity against clinical isolate Candida glabrata assessed as fungal growth inhibition; type: functional; in short: as §2
CYP2C9 = CYP2C9 (Homo sapiens, UniProt P11712); experiment: Inhibition of CYP2C9 in human liver microsomes using diclofenac as substrate at 10 uM incubated for 10 min by LC-MS/MS analysis relative to control; type: ADME, Microsome; details: probe diclofenac; in short: as §1
[3] = Metabolic stability in human liver microsomes assessed as remaining measured upto 60 min by LC-MS/MS analysis; type: ADME, Microsome; details: read-out: Stability; in short: as §3
Candida albicans [4] = experiment: Antifungal activity against Candida albicans CPCC400616 assessed as fungal growth inhibition; type: functional; in short: as §2
Pichia kudriavzevii = experiment: Antifungal activity against Pichia kudriavzevii GIM 2.1 assessed as fungal growth inhibition; type: functional; in short: as §2
L929 = experiment: Cytotoxicity against mouse L929 cells assessed as reduction in cell viability at 32 uM incubated for 24 hrs by CCK-8 assay; type: toxicity, cell-based; details: l929, 24 h; in short: as §4
CYP3A4 = CYP3A4 (Homo sapiens, UniProt P08684); experiment: Inhibition of CYP3A4 in human liver microsomes using midazolam and testosterone as substrates at 10 uM incubated for 10 min by LC-MS/MS analysis relative to control; type: ADME, Microsome; details: probe midazolam and testosterone; in short: as §1
CYP2D6 = CYP2D6 (Homo sapiens, UniProt P10635); experiment: Inhibition of CYP2D6 in human liver microsomes using dextromethorphan as substrate at 10 uM incubated for 10 min by LC-MS/MS analysis relative to control; type: ADME, Microsome; details: probe dextromethorphan; in short: as §1
DU-145 = experiment: Cytotoxicity against human DU-145 cells assessed as reduction in cell viability at 32 uM incubated for 24 hrs by CCK-8 assay; type: toxicity, cell-based; details: du-145, 24 h; in short: as §4
Candida albicans [5] = experiment: Antifungal activity against Candida albicans ATCC SC5314 assessed as fungal growth inhibition; type: functional; in short: as §2

Sequence of CYP2C19 (P33261 whole entry, canonical isoform): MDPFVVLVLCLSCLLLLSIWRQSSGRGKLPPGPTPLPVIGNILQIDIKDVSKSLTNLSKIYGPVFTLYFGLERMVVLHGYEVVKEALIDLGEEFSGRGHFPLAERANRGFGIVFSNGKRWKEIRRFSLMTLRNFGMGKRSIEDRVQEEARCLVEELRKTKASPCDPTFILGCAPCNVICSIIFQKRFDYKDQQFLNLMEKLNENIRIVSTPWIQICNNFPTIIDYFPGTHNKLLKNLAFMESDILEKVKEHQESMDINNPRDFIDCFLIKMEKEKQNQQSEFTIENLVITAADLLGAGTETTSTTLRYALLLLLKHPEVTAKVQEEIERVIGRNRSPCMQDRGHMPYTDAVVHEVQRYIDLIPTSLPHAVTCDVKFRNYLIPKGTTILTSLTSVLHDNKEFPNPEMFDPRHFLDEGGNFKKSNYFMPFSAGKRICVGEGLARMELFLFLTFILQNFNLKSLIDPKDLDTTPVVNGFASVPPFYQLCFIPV
Sequence of CYP2C9 (P11712 whole entry): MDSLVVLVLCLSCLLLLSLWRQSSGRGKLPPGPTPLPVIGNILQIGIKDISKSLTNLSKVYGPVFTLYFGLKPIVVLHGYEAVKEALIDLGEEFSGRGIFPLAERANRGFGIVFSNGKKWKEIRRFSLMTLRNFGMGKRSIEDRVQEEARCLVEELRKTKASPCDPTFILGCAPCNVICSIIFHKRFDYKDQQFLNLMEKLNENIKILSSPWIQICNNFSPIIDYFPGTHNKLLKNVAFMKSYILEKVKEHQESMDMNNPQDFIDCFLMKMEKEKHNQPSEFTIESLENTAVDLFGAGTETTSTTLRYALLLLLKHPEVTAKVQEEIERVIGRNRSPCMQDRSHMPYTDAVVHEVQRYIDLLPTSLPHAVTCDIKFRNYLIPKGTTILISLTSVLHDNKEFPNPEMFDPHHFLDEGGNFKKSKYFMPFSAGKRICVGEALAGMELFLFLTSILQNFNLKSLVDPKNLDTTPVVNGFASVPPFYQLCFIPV
Sequence of CYP3A4 (P08684 whole entry): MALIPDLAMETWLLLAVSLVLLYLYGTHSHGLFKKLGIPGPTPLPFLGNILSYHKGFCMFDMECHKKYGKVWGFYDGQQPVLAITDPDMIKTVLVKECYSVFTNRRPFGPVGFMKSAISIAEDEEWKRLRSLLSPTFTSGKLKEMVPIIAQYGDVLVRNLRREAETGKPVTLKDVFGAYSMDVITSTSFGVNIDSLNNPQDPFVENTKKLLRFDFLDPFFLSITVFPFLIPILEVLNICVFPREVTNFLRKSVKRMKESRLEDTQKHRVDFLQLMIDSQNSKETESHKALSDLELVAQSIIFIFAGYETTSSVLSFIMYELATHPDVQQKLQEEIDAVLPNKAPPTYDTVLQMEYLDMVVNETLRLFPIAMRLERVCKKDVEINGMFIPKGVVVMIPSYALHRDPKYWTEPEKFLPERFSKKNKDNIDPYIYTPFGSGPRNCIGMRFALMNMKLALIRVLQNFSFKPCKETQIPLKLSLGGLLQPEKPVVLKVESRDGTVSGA
Sequence of CYP2D6 (P10635 whole entry): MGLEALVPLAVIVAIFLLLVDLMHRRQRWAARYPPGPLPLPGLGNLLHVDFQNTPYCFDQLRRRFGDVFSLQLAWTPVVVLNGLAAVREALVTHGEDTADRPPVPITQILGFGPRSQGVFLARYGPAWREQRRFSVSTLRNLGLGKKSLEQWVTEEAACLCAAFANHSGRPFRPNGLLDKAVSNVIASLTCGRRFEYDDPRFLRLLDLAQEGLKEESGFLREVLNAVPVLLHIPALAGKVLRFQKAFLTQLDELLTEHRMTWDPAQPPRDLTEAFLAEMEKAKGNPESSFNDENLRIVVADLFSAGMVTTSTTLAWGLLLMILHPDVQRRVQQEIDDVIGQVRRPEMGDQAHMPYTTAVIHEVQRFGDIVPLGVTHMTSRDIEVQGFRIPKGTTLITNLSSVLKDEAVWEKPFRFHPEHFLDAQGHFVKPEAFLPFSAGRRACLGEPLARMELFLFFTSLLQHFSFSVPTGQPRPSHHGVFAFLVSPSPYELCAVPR

COc1ccc(C(=O)C(Cn2ccnc2)NC(=O)c2cnc(-c3cccc(F)c3)nc2)cc1 (racemic)
inhibition at 10 min, 10 µM (CYP2C19): 89.4%
MIC (Candida tropicalis): 0.25 µg/mL (≈ 0.561 µM)
MIC (Candida parapsilosis): 1 µg/mL (≈ 2.24 µM)
half-life [1]: 14.8 min
MIC (Cryptococcus neoformans): 32 µg/mL (≈ 71.8 µM)
inhibition at 10 min, 10 µM (CYP1A2): 38.4%
CLH [2]: 94 µL/min/mg
Activity (MDA-MB-231): Non-Toxic
MIC (Nakaseomyces glabratus): 1 µg/mL (≈ 2.24 µM)
inhibition at 10 min, 10 µM (CYP2C9): 89.8%
remaining at 1 h [3]: 6.33%
MIC (Candida albicans [4]): 1 µg/mL (≈ 2.24 µM)
MIC (Pichia kudriavzevii): 1 µg/mL (≈ 2.24 µM)
Activity (L929): Non-Toxic
inhibition at 10 min, 10 µM (CYP3A4): 92.3%
inhibition at 10 min, 10 µM (CYP2D6): 72.3%
Activity (DU-145): Non-Toxic
MIC (Candida albicans [5]): 0.25 µg/mL (≈ 0.561 µM)
